Experimental data taken from ChEMBL document CHEMBL4339193, “Phenotypic Screening-Based Identification of 3,4-Disubstituted Piperidine Derivatives as Macrophage M2 Polarization Modulators: An Opportunity for Treating Multiple Sclerosis” (J Med Chem, 2019).
The source made the active and inactive calls. No cut-off for these calls is given here.

What was measured:
[1] = target: Signal transducer and activator of transcription 3 (Mus musculus) (UniProt P42227); experiment: Stimulation of STAT3 phosphorylation at Y705 residue in mouse RAW264.7 cells at 300 nM measured after 4 to 24 hrs by Western blot analysis; format: cell-based
Signal transducer and activator of transcription 3 (Mus musculus), sequence (P42227 whole entry): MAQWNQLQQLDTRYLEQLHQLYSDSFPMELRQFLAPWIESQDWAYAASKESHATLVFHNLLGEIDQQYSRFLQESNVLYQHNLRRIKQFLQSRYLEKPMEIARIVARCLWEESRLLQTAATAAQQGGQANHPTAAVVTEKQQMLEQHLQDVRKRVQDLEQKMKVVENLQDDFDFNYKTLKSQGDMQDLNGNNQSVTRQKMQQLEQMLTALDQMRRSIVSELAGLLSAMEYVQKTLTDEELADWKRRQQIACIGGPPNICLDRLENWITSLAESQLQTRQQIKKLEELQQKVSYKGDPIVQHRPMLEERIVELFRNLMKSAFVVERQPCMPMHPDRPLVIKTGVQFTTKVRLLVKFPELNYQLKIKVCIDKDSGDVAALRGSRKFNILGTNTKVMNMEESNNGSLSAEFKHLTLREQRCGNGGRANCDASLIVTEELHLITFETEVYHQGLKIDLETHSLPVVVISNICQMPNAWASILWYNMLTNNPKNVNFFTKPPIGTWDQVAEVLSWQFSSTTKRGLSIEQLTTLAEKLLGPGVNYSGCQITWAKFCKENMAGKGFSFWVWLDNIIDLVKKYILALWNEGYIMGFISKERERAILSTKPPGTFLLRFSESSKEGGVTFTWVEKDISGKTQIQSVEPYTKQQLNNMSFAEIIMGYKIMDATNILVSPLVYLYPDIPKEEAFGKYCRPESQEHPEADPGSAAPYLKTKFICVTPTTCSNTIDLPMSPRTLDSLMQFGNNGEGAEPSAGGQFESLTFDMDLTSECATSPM
Outline: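 Cell lysates separated by SDS-PAGE, transferred to PVDF and probed for Akt, p-Akt(308), p-Akt(473), Stat3, p-Stat3(Y705), Stat6 and p-Stat6; ECL detection, GAPDH as loading control.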

[2] = AUC (0 to infinity) in Sprague-Dawley rat at 50 mg/kg, po administered as single dose via gavage by LC/MS analysis; format: ADME, organism-based; design: dose 50 mg/kg, time infinity, route oral; settings: in vivo
Outline: (§1)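 Single dose in rats; venous blood (100 µL) drawn at 0, 0.5, 1, 2, 4, 8 and 12 h, plasma separated by centrifugation and held at -20 °C. Compound measured by LC/MS; Cmax, Tmax, t1/2 and AUC derived from the concentration–time data.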

[3] = Tmax in Sprague-Dawley rat at 10 mg/kg, iv administered as single dose by LC/MS analysis; format: ADME, organism-based; settings: in vivo; outline: as §1
Mus musculus [4] = experiment: (§2) Antiinflammatory activity in C57BL/6J mouse model of MOG (35 to 55 residues)/pertussis toxin/complete Freund's adjuvant-induced experimental allergic encephalomyelitis assessed as reduction in infiltration in spinal cord at 200 mg/kg, ig administered daily starting from 7 days post-immunization measured after 14 days post-immunization by LFB staining based microscopic analysis; format: functional, organism-based
Outline: (§3)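 EAE mice dosed daily in saline from day 7 were perfused with PBS and fixed in 4% PFA on day 14; spinal cords were taken. For LFB, frozen OCT sections sat 3 h in 0.1% Luxol Fast Blue at 56-60°C, were differentiated in 0.05% lithium carbonate for 10-12 s, cleared in 70% ethanol, dehydrated and mounted. For H&E, paraffin sections were stained to assess inflammation.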

BMDM [5] = experiment: Inhibition of LPS-induced M1 polarization in C57BL/6J mouse BMDM cells assessed as down regulation of CD86 expression measured after 24 hrs by FACS analysis; format: functional, cell-based
Outline: (§4)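 BMDMs pretreated with 50 ng/ml LPS for 24 h, then given compound (300 nM, or a range of concentrations) for 24 h. Stained for F4/80 and CD86; % CD86+F4/80+ cells read by flow cytometry. Mean ± SEM, at least three independent experiments.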

BMDM [6] = experiment: Inhibition of LPS-induced M1 polarization in C57BL/6J mouse BMDM cells assessed as down regulation of CD86 mRNA expression at 300 nM measured after 24 hrs by qRT-PCR analysis; format: functional, cell-based
Outline: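 BMDMs pre-incubated 24 h with 50 ng/ml LPS to induce M1, then treated 24 h with 300 nM compound. Total RNA extracted with Trizol; Mcp1, Inos and Cd86 mRNA measured by qRT-PCR. Mean ± SEM.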

BMDM [7] = experiment: Inhibition of LPS-induced M1 polarization in C57BL/6J mouse BMDM cells assessed as down regulation of CD86 expression at 300 nM measured after 24 hrs by FACS analysis; format: functional, cell-based; outline: as §4
RAW264.7 [8] = experiment: Modulation of M2 polarization in mouse RAW264.7 cells assessed as up regulation of IL13RA1 mRNA expression at 300 nM measured after 24 hrs by qRT-PCR analysis; format: functional, cell-based
BMDM [9] = experiment: Modulation of M2 polarization in C57BL/6J mouse BMDM cells assessed as up regulation of Fizz1 mRNA expression at 300 nM measured after 24 hrs by qRT-PCR analysis; format: functional, cell-based
Outline: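 BMDMs treated 24 h with 300 nM compound at 37 °C, 5% CO2. Trizol RNA extraction, then qRT-PCR for Arg1, Mrc1 and Fizz1 mRNA. Mean ± SEM.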

RAW264.7 [10] = experiment: Modulation of M2 polarization in mouse RAW264.7 cells assessed as up regulation of PPARGC1A mRNA expression at 300 nM measured after 24 hrs by qRT-PCR analysis; format: functional, cell-based
BMDM [11] = experiment: Modulation of M1 polarization in C57BL/6J mouse BMDM cells assessed as up regulation of TNFalpha expression at 300 nM measured after 4 to 24 hrs by Western blot analysis; format: cell-based; settings: 0.3 µM
Outline: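 BMDMs lysed in pH 7.6 buffer with 1% Triton X-100, phosphatase inhibitor and 1 mM PMSF. Proteins separated by SDS-PAGE, blotted to PVDF and probed with anti-Arg-1, anti-Ym1 or anti-TNF-α, then ECL detection; GAPDH as loading control.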

Mus musculus [12] = experiment: Induction of M2 polarization in C57BL/6J mouse model of MOG (35 to 55 residues)/pertussis toxin/complete Freund's adjuvant-induced experimental allergic encephalomyelitis assessed as CD206 level in spleen at 200 mg/kg, ig administered daily starting from 7 days post-immunization measured after 13 to 19 days post-immunization by flow cytometry analysis (reference value: 23.4%); format: functional
Outline: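 MOG35-55/CFA EAE mice were dosed daily in saline from day 7 and sampled between days 13 and 19. Cells came from spleen and dLN by mechanical dissociation and from CNS by collagenase IV/Percoll. They were stained for F4/80 with CD206 (M2) or CD86 (M1), and each was read by flow cytometry as a percentage of total F4/80+ macrophages.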

[13] = Ratio of AUC (0 to t) to AUC (0 to infinity) in Sprague-Dawley rat at 10 mg/kg, iv administered as single dose […]; format: ADME, organism-based; settings: in vivo
Mus musculus [14] = experiment: Antiinflammatory activity in C57BL/6J mouse model of MOG (35 to 55 residues)/pertussis toxin/complete Freund's adjuvant-induced experimental allergic encephalomyelitis assessed as reduction in development of clinical symptoms at 200 mg/kg, ig administered daily starting from 7 days post-immunization up to 26 days; format: functional, organism-based
Outline: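 MOG35-55/CFA EAE mice received daily saline vehicle, 100 or 200 mg/kg drug, or dexamethasone 10 mg/kg from day 7 post-immunisation. Clinical signs were scored on a 0-5 scale (e.g. 3 = complete bilateral hind limb paralysis, 5 = death). Mean scores used n=5.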

Mus musculus [15] = experiment: as §2, with “H and E” for “LFB”; format: functional, organism-based; outline: as §3
BMDM [16] = experiment: Antiinflammatory activity in LPS-induced C57BL/6J mouse BMDM cells assessed as suppression of M1 macrophage-stimulated CD4 positive T-cell proliferation at 300 nM preincubated for 48 hrs followed by CD4 positive T-cell addition and measured after 72 hrs by CFSE dye based FACS analysis; format: functional
Outline: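 BMDMs given 300 nM compound with 50 ng/ml LPS for 48 h on day 5 of differentiation; drug removed day 7. Cells then cocultured 1:1 with CFSE-labelled negatively selected naïve CD4+ T cells plus 500 ng/ml anti-CD3 and 500 ng/ml anti-CD28. T-cell proliferation (CFSE MFI, % proliferated) read by flow cytometry after 72 h. Mean ± SEM, at least three independent experiments.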

BMDM [17] = experiment: Modulation of M2 polarization in C57BL/6J mouse BMDM cells assessed as up regulation of CD206 expression measured after 24 hrs by FACS analysis; format: functional, cell-based
Outline: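 BMDMs exposed to compound (300 nM, or a range of concentrations) for 24 h. Stained for F4/80 and CD206; % CD206+F4/80+ cells read by flow cytometry. Mean ± SEM, at least three independent experiments.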

[18] = Half life in Sprague-Dawley rat at 50 mg/kg, po administered as single dose via gavage by LC/MS analysis; format: ADME, organism-based; settings: in vivo; outline: as §1

SMILES: Cl.Cn1ncc(Cl)c1-c1ccc(C(=O)N[C@@H]2CNCC[C@H]2c2cccc(F)c2)cc1
- Activity [1]: Active
- AUC(0-inf) [2]: 4740 ng·h/mL
- Tmax [3]: 4.98 min
- Activity (Mus musculus [4]): Active
- inhibition (BMDM [5]): Dose-dependent effect
- inhibition (BMDM [6]): Active
- inhibition (BMDM [7]): Active
- Activity (RAW264.7 [8]): Active
- Activity (BMDM [9]): Active
- Activity (RAW264.7 [10]): Active
- Activity (BMDM [11]): Non-Toxic
- Activity (Mus musculus [12]): 37.2%
- Ratio AUC [13]: 98.75%
- Activity (Mus musculus [14]): Active
- Activity (Mus musculus [15]): Active
- Activity (BMDM [16]): Active
- Activity (BMDM [17]): Dose-dependent effect
- half-life [18]: 466 min
